Bioassay records (PubChem BioAssay)
SENP8 block-1: human SENP8 protease inhibitors, primary screen, biochemical, fluorescence, Nedd8 protein substrate, uHTS; AID 602440, 2012; recombinant SENP8; Sentrin-specific protease 8 (Homo sapiens), Q96LD8; inhibition, % at 20 µM; hit rate 0.64% among 360,000; in the data active = inhibition mostly above about 40%, no sharp cut-off; inactive = mostly below about 27%
Target sequence (Q96LD8 whole entry, looked up): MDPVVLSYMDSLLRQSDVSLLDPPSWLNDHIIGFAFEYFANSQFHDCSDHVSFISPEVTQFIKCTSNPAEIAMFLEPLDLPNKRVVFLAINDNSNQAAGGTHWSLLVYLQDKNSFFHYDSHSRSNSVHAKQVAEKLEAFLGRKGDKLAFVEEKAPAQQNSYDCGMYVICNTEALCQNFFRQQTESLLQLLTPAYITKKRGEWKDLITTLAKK
SENP8 block-2: SENP8 protease inhibitors, primary screen, biochemical, luminescence | Sentrin-specific protease 8 (Homo sapiens), Q96LD8 | purified SENP8, Z-RLRGG-aminoluciferin cleavage | inhibition, % at 10 µM | hit rate 1.2% among 330,000 | AID 2540, 2010; in the data active = inhibition above about 50%
SENP6 block: SENP6 protease inhibitors, primary screen, biochemical, luminescence, uHTS; Sentrin-specific protease 6 (Homo sapiens), Q9GZR1; Recombinant SENP6 catalytic domain, aminoluciferin luminescence; inhibition, % at 10 µM; hit rate 1.8% among 330,000; AID 2599, 2010;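 active = inhibition above about 50% at the single tested dose, limit read from the data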;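 also: plate controls were DMSO wells with enzyme for no effect and DMSO wells lacking enzyme for full effect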
SENP1 FRET inh: human SENP1 catalytic domain inhibitors, primary screen, biochemical, FRET, uHTS; recombinant SENP1 catalytic domain, CyPet-SUMO1-YPet FRET cleavage; inhibition, % at 10 µM; hit rate 0.21% among 360,000; AID 624204, 2012; Sentrin-specific protease 1 (Homo sapiens), Q9P0U3;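 active = inhibition at least 30% at 10 µM, raw YFP signal under a set limit, fluorescence ratio 0.5 to 1.5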;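 also: 0% = enzyme with DMSO and 100% = no enzyme wells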
Target sequence (Q9P0U3 419-644 limits assumed): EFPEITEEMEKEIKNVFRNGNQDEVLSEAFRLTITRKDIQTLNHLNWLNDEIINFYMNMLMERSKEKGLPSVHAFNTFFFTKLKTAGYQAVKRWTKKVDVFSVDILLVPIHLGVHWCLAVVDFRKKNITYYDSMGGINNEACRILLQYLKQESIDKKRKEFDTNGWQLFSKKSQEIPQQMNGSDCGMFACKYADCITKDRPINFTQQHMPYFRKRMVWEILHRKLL
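Assay system – human recombinant His6-tagged SENP1 catalytic domain enzyme · Input – SENP1 enzyme, 20 pM final · Buffer or medium – Tris pH 8 buffer plus EDTA, NaCl, BME, BSA, NP40, catalase · Schedule – 50 min reaction at room temperature · Technique – FRET read of cyan and yellow fluorescence · Control set – no-enzyme wells low, DMSO-plus-enzyme wells high control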
SENP7 inh: SENP7 protease inhibitors, primary screen, biochemical, luminescence, uHTS | hit rate 1.5% among 330,000 | Sentrin-specific protease 7 (Homo sapiens), Q9BQF6 | recombinant SENP7, Z-RLRGG-aminoluciferin luminescence, 40 min | inhibition, % at 5 µM;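 active = inhibition above about 50% at the single test dose, limit read from the data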;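 also: plate controls were DMSO with enzyme for no effect and no enzyme buffer wells for full effect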
SENP8 conf: SENP8 protease inhibitors, retest, confirmation, biochemical, luminescence, single concentration; Recombinant SENP8, Z-RLRGG-aminoluciferin luminescence, 60 min; hit rate 40% among 6,200; AID 488912, 2010; inhibition, % at 12.5 µM; shares compounds with SENP7 inh;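 active = mean inhibition across replicates above about 50%, limit read from the data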
SENP6 confirm: SENP6 protease inhibitors, confirmation, biochemical, luminescence, single concentration; shares compounds with SENP7 inh; hit rate 58% among 6,200; inhibition, % at 12.5 µM; recombinant SENP6, Z-RLRGG-aminoluciferin luminescence; AID 488915, 2010
SENP7 conf: SENP7 protease inhibitors, retest, confirmation, biochemical, luminescence, single concentration | shares compounds with SENP7 inh | recombinant SENP7, Z-RLRGG-aminoluciferin luminescence, 40 min | inhibition, % at 12.5 µM | hit rate 69% among 6,200
Casp3 SENP sel: caspase-3 protease inhibitors, confirmation, selectivity assay for SENP inhibitor project, biochemical, single concentration; shares compounds with SENP7 inh; purified caspase-3, Z-DEVD-aminoluciferin luminescence, 60 min; inhibition, % at 12.5 µM; hit rate 60% among 6,200; AID 488918, 2010;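 active = mean inhibition above about 50%, limit read from the data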;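 also: plate controls were enzyme with DMSO for no effect and wells without caspase-3 for full effect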
Luc interf: luminescence interference (SENP counter-screen); shares compounds with SENP7 inh; Pre-incubated SENP8/Z-RLRGG-aminoluciferin, luciferase luminescence interference; inhibition, % at 12.5 µM; hit rate 39% among 6,200; AID 488919;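 active = mean inhibition above about 50% when retested at one dose, limit read from the data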;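 also: plate controls were DMSO wells with completed reaction for no effect and substrate without enzyme for full effect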
The depositor's hits bear a star; i = inactive; . = no result shown. Most compounds without a hit are left out; they make up all but 2.5% or so of the library.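 The calls were made as follows, unless noted: active = mean inhibition above about 50% in the one-dose retest (limit read from the data); inactive = the rest.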

SMILES	SENP8 block-1	SENP8 block-2	SENP6 block	SENP1 FRET inh	SENP7 inh	SENP8 conf	SENP6 confirm	SENP7 conf	Casp3 SENP sel	Luc interf
O=C(Nc1ccc(C(=O)O)cc1)Nc1cccc2ccccc12	-74	17	58*	2	34	38	34	65*	62*	34
Cc1cccnc1Nc1nc(-c2ccccc2)cs1	-6	92*	97*	-2	97*	0	96*	102*	82*	74*
CCSc1nnc(NC(=O)c2ccco2)s1	-19	-7	-8	0	0	.	.	.	.	.
Cc1occc1C(=O)Nc1cccc(C(=O)NCc2ccccc2)c1	4	-6	-29	2	-8	.	.	.	.	.
CC(NCCCSc1ccccc1)C(O)c1ccc(O)cc1 (stereo unspecified)	24	.	.	3	.	.	.	.	.	.
COc1ccccc1N(C)S(=O)(=O)c1ccc(C(=O)N2CCCc3ccccc32)cc1	11	-4	-26	1	-10	.	.	.	.	.
CC(C)C(=O)N1CCN(c2ccc(NC(=O)c3cccs3)cc2)CC1	18	-8	-10	1	-6	.	.	.	.	.
COc1ccc(NC(=O)c2cccc(NC(=O)c3ccccc3)c2)cc1	7	5	10	1	10	.	.	.	.	.
CCCC(=O)Nc1ccc(-c2nc3cc(C)ccc3o2)cc1	-500	48	71*	-3	71*	42	50*	74*	28	18
CN(C)S(=O)(=O)c1ccc(/C(O)=C2/C(=O)C(=O)N(CCCN3CCOCC3)C2c2ccncc2)cc1 (stereo unspecified)	18	4	-20	0	6	.	.	.	.	.
Cc1nc(SCC(=O)NNC(=O)c2cccs2)[nH]c(=O)c1C	9	-2	17	1	0	.	.	.	.	.
COc1ccc2cc(C(c3nnnn3C(C)(C)C)N3CCc4ccccc4C3)c(=O)[nH]c2c1 (stereo unspecified)	.	18	38	.	29	.	.	.	.	.
O=C(O)c1ccc(-c2nc(-c3ccc(Cl)cc3Cl)cs2)cc1	-34	-7	60*	2	1	32	36	49	12	21
C/C(=N\OC(=O)c1ccc(Cl)cc1)c1nccs1	8	28	72*	5	88*	28	28	65*	41	32
COc1ccc(Cl)cc1NC(=O)CN(C)C(=O)c1ccc(-n2cncn2)cc1	11	3	-20	3	0	.	.	.	.	.
CC(C)CCCN1C(N(C)C)=NC[C@@H]1Cc1ccccc1	10	-4	-6	2	3	.	.	.	.	.
O=C(CCc1nnc2n(Cc3ccc(F)cc3)c(=O)c3ccccc3n12)N1CCN(c2ccccn2)CC1	-11	-6	-4	0	-7	.	.	.	.	.
CC(=O)Oc1ccc(-c2csc(Nc3cccc(C)n3)n2)cc1	4	87*	73*	2	87*	11	50	55*	70*	2
CCCCNC(=O)c1nc(-c2ccccc2)oc1-c1ccc(Cl)cc1	-391	.	.	2	.	.	.	.	.	.
CCOC(=O)c1ccc(NC(=O)/C=C/c2cccs2)cc1	-56	62*	81*	2	79*	53*	53*	84*	32	38
Cc1occc1C(=O)N/N=C/c1ccccc1[N+](=O)[O-]	8	37	56*	2	73*	47	47	85*	84*	32
Cc1cccc(OCC(=O)Nc2nccs2)c1C	1	90*	95*	-3	96*	89*	92*	100*	94*	87*
COc1cc(NCCCCCCCN)c2ncccc2c1	17	89*	94*	-10	95*	70*	87*	63*	97*	4
CCc1nc(Nc2ccccc2F)c2oc3ccccc3c2n1	-302	-12	-10	1	-3	.	.	.	.	.
CCOC(=O)N1CCN(C2=Nc3cccc4cccc2c34)CC1	-39	48	75*	-18	-1	-20	-17	-4	-5	-2
SMILES	SENP8 block-1	SENP8 block-2	SENP6 block	SENP1 FRET inh	SENP7 inh	SENP8 conf	SENP6 confirm	SENP7 conf	Casp3 SENP sel	Luc interf
COc1ccc(C(=O)N/N=C/C(=O)c2ccccc2)cc1	6	58*	80*	-2	84*	32	72*	92*	79*	30
CC(=O)N(/N=C1\Sc2ccccc2C1=O)c1cccc(C)c1	-13	94*	92*	-13	93*	-6	84*	58*	11	16
Cn1cc(Cl)c(C(=O)Nc2nc3ccccc3s2)n1	2	96*	96*	3	1	14	98*	103*	96*	45
CCC(=O)Nc1cc(C)c(NC(=O)c2ccco2)cn1	18	-1	-7	-1	1	.	.	.	.	.
Fc1ccc(Cn2ccc(-c3cnc(-c4ccccc4)s3)n2)cc1	-491	-8	12	1	21	.	.	.	.	.
C(=C\c1nnc(-c2cccs2)o1)/c1ccccc1	-275	74*	81*	0	3	15	61*	88*	65*	34
CSc1ccc(/C=C/c2ccc3cccc(O)c3n2)cc1	-282	42	66*	-30	36	65*	90*	100*	91*	53*
COc1ccc2oc(C(=O)N3CCc4ccccc43)c(C)c2c1	3	96*	96*	-8	100*	72*	88*	96*	85*	17
COC(=O)c1ccc(C(=O)Nc2ccc3nc(-c4ccncc4)[nH]c3c2)cc1	-2	-8	11	24	-6	.	.	.	.	.
CC1Cc2cc(/C=C3/SC(=S)N(C)C3=O)ccc2O1 (stereo unspecified)	25	61*	74*	-60	63*	10	20	38	52*	-5
CCC(=NCc1ccco1)c1c(C(F)(F)F)[nH]n(-c2nc3ccccc3s2)c1=O	3	88*	96*	-1	96*	73*	70*	90*	90*	81*
Cc1ccc(CS(=O)(=O)CC(C)(O)c2ccccc2)cc1 (stereo unspecified)	19	-3	-30	0	-5	.	.	.	.	.
